From ChEMBL document CHEMBL1153722, “Design, synthesis, and characterization of peptide-based rab geranylgeranyl transferase inhibitors” (J Med Chem, 2009) come the findings set out here.

Active and inactive are the calls of the source. The rule behind the calls is not given here.

Data set [1] in a line: Inhibition of rat recombinant Rab geranylgeranyltransferase iin presence of canine Rab7 and rat REP1 by NBD-FPP based continuous fluorimetric assay. In outline: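 Continuous fluorometric assay in 96/384-well format: 3 μM Rab7, 3 μM REP1, 9 μM NBD-FPP and 400 nM RabGGTase, with or without inhibitor. IC50 was calculated from three independent measurements.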
For data set [2], the target named is protein farnesyltransferase (Rattus norvegicus). The data set is described as follows: Inhibition of rat recombinant FTase by SDS-PAGE end point assay.
Data set [3] in a line: Inhibition of rat recombinant Rab geranylgeranyltransferase by SDS-PAGE end point assay. In outline: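 End-point transfer of fluorescent prenyl analogues (NBD-GPP or NBD-FPP) to protein substrates was run for 10 min at varied inhibitor concentrations. Substrates were GST-KiRas for FTase, GST-RhoA for GGTase-I and Rab7 for RabGGTase. Reactions were quenched with SDS sample buffer and run on SDS-PAGE. Fluorescent bands were quantified by densitometry.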

The species entered for data set [4] is Rattus norvegicus. The data set can be described thus: Inhibition of rat recombinant Rab geranylgeranyltransferase at 100 uM in presence of canine Rab7 and rat REP1 NBD-FPP based continuous fluorimetric assay. In a few lines: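 Continuous fluorometric assay in 96/384-well format: 3 μM Rab7, 3 μM REP1, 9 μM NBD-FPP and 400 nM RabGGTase, with or without inhibitor. […] IC50 was calculated from three independent measurements.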

Data set [5] has as its target geranylgeranyltransferase type-I (Rattus norvegicus). The data set is described as follows: Inhibition of rat recombinant GGTase-1 by SDS-PAGE end point assay.
Data set [6] relates to COS-7 (Chlorocebus aethiops). The data set is described as follows: Cytotoxicity in monkey COS-7 cells at 100 uM. Particulars: COS-7, 100 µM.
Data set [7] is described as follows: Displacement of Mant-FPP from rat recombinant Rab geranylgeranyltransferase by co-titration based fluorescence assay. In outline:
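RabGGTase was titrated into 300 nM Mant-FPP at several fixed inhibitor concentrations. Apparent Kd of Mant-FPP was obtained at each inhibitor level by quadratic fitting. Linear versus hyperbolic dependence of apparent Kd on inhibitor concentration was taken as competitive versus partially competitive binding.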

The species entered for data set [8] is Rattus norvegicus. The data set can be described thus: Displacement of NBD-FPP from rat recombinant Rab geranylgeranyltransferase by fluorescence titration. In outline: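 Displacement titration: 400 nM NBD-FPP was pre-equilibrated with 550 nM RabGGTase. Inhibitor was added stepwise in 1 or 5 μM increments while NBD fluorescence was monitored. The end point was controlled by a final addition of GGPP to 4 μM.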

Data set [9] relates to COS-7 (Chlorocebus aethiops). The data set is described as follows: Inhibition of recombinant Rab geranylgeranyltransferase expressed in COS-7 cells assessed as inhibition of geranylgeranylation of EYFP-Rab7 protein at 10 to 100 uM by Western blot relative to compactin.
Data set [10] concerns COS-7 (Chlorocebus aethiops). The data set is described as follows: Inhibition of recombinant Rab geranylgeranyltransferase expressed in COS-7 cells assessed as inhibition of geranylgeranylation of EYFP-Rab7 protein by Western blot. Set-up: concentration or dose not given beside the values. Particulars: dose or concentration not given here.

In the case of `O=C(CNC(=O)[C@H](Cc1cn(C(c2ccccc2)(c2ccccc2)c2ccccc2)cn1)NC(=O)c1coc(-c2ccccc2)n1)N[C@@H](Cc1c[nH]cn1)C(=O)O`, the IC50 came out at 38 µM in [1], 14 µM in data set [2], 41 µM in data set [3] and 2.6 µM in [5]. The inhibition in the data set filed under Rattus norvegicus [4] came out at 86%.
On to `CCCCCCCCCCC(=O)N[C@@H](Cc1ccc(O)cc1)C(=O)N[C@@H](Cc1c[nH]cn1)C(=O)N[C@@H](Cc1ccc(O)cc1)C(=O)N(C)CCc1ccccn1`, for which the half-maximal inhibitory concentration (IC50) in data set [1] is 6.3 µM; in data set [2] it was above 100 µM; in data set [3] it was 4.3 µM; in [5], above 100 µM. The results for the Activity result in data set [6] and in data set [9] were “Non-toxic” and “Dose-dependent effect”, respectively. The Ki in data set [7] is 2.8 µM. Moreover, the result in the data set filed under Rattus norvegicus [8] was Active. Also, the inhibition in data set [10] was determined as 70%.
For the compound `O=C(CNC(=O)[C@H](Cc1c[nH]cn1)NC(=O)c1coc(-c2ccccc2)n1)N[C@@H](Cc1cn(C(c2ccccc2)(c2ccccc2)c2ccccc2)cn1)C(=O)O`, the IC50 was found to be 8.1 µM in data set [1], 13 µM in data set [2], 14 µM in data set [3] and 6.9 µM in data set [5]. Moreover, the Activity entry in [6] is “Non-toxic”; in data set [9], “Dose-dependent effect”. For the same compound, in data set [7], the Ki was 5.3 µM. In addition, the result in the data set filed under Rattus norvegicus [8] was Active. For the same compound, the inhibition in [10] is 70%.
